The source made the active and inactive calls. The calls are words filed in the database; no cut-off is given here.
Key:
HCT-116 [1] = assay: Effect on micronucleation in human HCT116 up to 50 uM; type: functional, cell-based
In short: (§1)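 Cell-based screen for disruption of interphase and mitotic microtubules, tested at concentrations up to 50 µM; scored for microtubule density, bundling, circular mitotic spindles, micronucleation and other nuclear changes.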

HCT-116 [2] = assay: Formation of circular mitotic spindles in human HCT116 up to 50 uM; type: functional, cell-based; in short: as §1
MDA-MB-435 = assay: Cytotoxicity against human MDA-MB-435 cells after 48 hrs by SRB assay; conditions: MDA-MB-435, 48 h
HCT-116 [3] = assay: Cytotoxicity against human HCT116 cells after 72 hrs by trypan blue viable cell count; conditions: HCT-116, 72 h
HCT-116 [4] = assay: Increase in microtubule density in human HCT116 up to 50 uM; type: functional, cell-based; in short: as §1
[5] = Cytotoxicity against human H125 cells at 100 ug/disk by disk diffusion method; type: functional
In short: (§2)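 Soft agar colony formation assay with compound applied by disk diffusion; cell lines: murine L1210 leukemia and C38 colon, human HCT-116 colon, H-125 lung, CEM leukemia, normal hematopoietic CFU-GM. Differential cytotoxicity given as zone-unit differential between a solid tumor line and leukemia (ΔSL) or normal cells (ΔSN).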

L1210 [6] = assay: Cytotoxicity against mouse L1210 cells at 100 ug/disk by disk diffusion method; type: functional; in short: as §2
[7] = Cytotoxicity against human H116 cells at 100 ug/disk by disk diffusion method; type: functional; in short: as §2
MC-38 [8] = assay: Cytotoxicity against mouse C38 cells at 100 ug/disk by disk diffusion method; type: functional; in short: as §2
L1210 [9] = assay: Cytotoxicity against mouse L1210 cells at 30 ug/disk by disk diffusion method; type: functional; in short: as §2
[10] = Cytotoxicity against human H125 cells at 30 ug/disk by disk diffusion method; type: functional; in short: as §2
[11] = Cytotoxicity against human H116 cells at 30 ug/disk by disk diffusion method; type: functional; in short: as §2
MC-38 [12] = assay: Cytotoxicity against mouse C38 cells at 30 ug/disk by disk diffusion method; type: functional; in short: as §2
[13] = Cytotoxicity against human H125 cells at 9 ug/disk by disk diffusion method; type: functional
In short: (§3)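 Disk diffusion soft agar colony formation assay using solid tumor lines (murine colon C38, human colon HCT-116, human lung H125), leukemia lines (murine L1210, human CEM) and normal CFU-GM cells. Results are inhibition zones in zone units. Differential cytotoxicity is the zone difference between solid tumor and leukemia cells (ΔSL) or normal cells (ΔSN).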

[14] = Cytotoxicity against human H116 cells at 9 ug/disk by disk diffusion method; type: functional; in short: as §3
MC-38 [15] = assay: Cytotoxicity against mouse C38 cells at 36 ug/disk by disk diffusion method; type: functional; in short: as §3
HCT-116 [16] = assay: Antitumor activity against HCT116 bearing SCID mice at 25 mg/kg bolus iv after 11 days relative to control; type: functional, Homo sapiens
In short: (§4)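 SCID mice were implanted subcutaneously with 10^6 HCT-116 cells and pooled, 5 per group. Dosing started 3 days after inoculation: daily iv tail-vein bolus for 5 days, 0.25 mL of 1 or 2 mg/mL (about 12.5 or 25 mg/kg/day) in DMSO/cremophor/propylene glycol/saline vehicle. Tumor weight and body weight were followed to day 30, and %T/C was calculated versus untreated controls.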

HCT-116 [17] = assay: Formation of thick bundles of microtubule stabilization in human HCT116 cells at 2 to 20 uM; type: functional, cell-based
HCT-116 [18] = assay: Cytotoxicity against human HCT116 cells assessed as cell kill at 1.2 ng/mL after 168 hrs; type: functional
In short: (§5)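 Clonogenic assay. HCT-116 cells were seeded at 200 to 20 000 per 60 mm dish in RPMI + 10% FBS, then given drug at 1 mg/mL and 10-fold dilutions. Exposure was 2 h or 24 h followed by drug-free medium, or continuous. Dishes were incubated 7 days and stained with methylene blue; colonies of ≥50 cells were counted and normalized to untreated control. Experiments were repeated to span 100–0.1% survival.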

[19] = Drug level in HCT116 bearing SCID mice plasma at 25 mg/kg, iv after 2 hrs; type: ADME, organism-based; parameters: dose 25 mg/kg, route intravenous; conditions: mouse
In short: (§6)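 SCID mice bearing subcutaneous HCT-116 tumors (~100 mg) got a single iv dose of 0.5 mg/mouse (25 mg/kg) in 0.25 mL. Vehicle: 10 mg/mL DMSO stock mixed 1:1 with cremophor/propylene glycol (60:40), then diluted 20-fold in saline. Plasma was taken from individual mice at 1, 15, 30 min and 1, 2, 6, 24 h. Drug was extracted by solid-phase extraction and measured by C18 HPLC with UV detection at 218 nm.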

[20] = Cytotoxicity against human CFU-GM cells at 9 ug/disk by disk diffusion method; type: cell-based; in short: as §3
[21] = Drug level in HCT116 bearing SCID mice plasma at 25 mg/kg, iv after 24 hrs; type: ADME, organism-based; parameters: dose 25 mg/kg, route intravenous; conditions: mouse; in short: as §6
HCT-116 [22] = assay: Abnormal circular mitotic spindles formation in human HCT116 cells at 2 to 20 uM; type: functional, cell-based
[23] = Drug level in HCT116 bearing SCID mice plasma at 25 mg/kg, iv after 1 min; type: ADME, organism-based; parameters: dose 25 mg/kg, route intravenous; conditions: mouse; in short: as §6
CCRF-CEM [24] = assay: Cytotoxicity against human CEM cells at 36 ug/disk by disk diffusion method; type: functional; in short: as §3
HCT-116 [25] = assay: Survival of human HCT116 cells at 5 ng/mL after 168 hrs; type: functional; conditions: HCT-116, 168 h, read-out: Survival; in short: as §5
HCT-116 [26] = assay: Formation of thick bundles of microtubule stabilization in human HCT116 cells at 20 uM; type: functional, cell-based
HCT-116 [27] = assay: Increase in microtubule density in human HCT116 cells at 20 uM; type: functional, cell-based
HCT-116 [28] = assay: Antitumor activity against HCT116 bearig SCID mouse assessed as tumor weight at 25 mg/kg, iv after 30 mins; type: functional, Homo sapiens
HCT-116 [29] = assay: Cytotoxicity against human HCT116 cells assessed as cell kill at 10 ng/mL after 24 hrs; type: functional; in short: as §5
L1210 [30] = assay: Cytotoxicity against mouse L1210 cells at 9 ug/disk by disk diffusion method; type: functional; in short: as §3
HCT-116 [31] = assay: Antitumor activity against HCT116 bearing SCID mice at 12.5 mg/kg bolus iv after 9 days relative to control; type: functional, Homo sapiens; in short: as §4
HCT-116 [32] = assay: Antitumor activity against HCT116 bearig SCID mouse assessed as tumor weight at 25 mg/kg, iv after 24 hrs; type: functional, Homo sapiens
[33] = Cytotoxicity against human H125 cells at 40 ug/disk by disk diffusion method; type: functional; in short: as §2
[34] = Cytotoxicity against human H116 cells at 40 ug/disk by disk diffusion method; type: functional; in short: as §2
MC-38 [35] = assay: Cytotoxicity against mouse C38 cells at 40 ug/disk by disk diffusion method; type: functional; in short: as §2
[36] = Cytotoxicity against human CFU-GM cells at 40 ug/disk by disk diffusion method; type: cell-based; in short: as §2
CCRF-CEM [37] = assay: Cytotoxicity against human CEM cells at 40 ug/disk by disk diffusion method; type: functional; in short: as §2
L1210 [38] = assay: Cytotoxicity against mouse L1210 cells at 40 ug/disk by disk diffusion method; type: functional; in short: as §2
[39] = Cytotoxicity against human H125 cells at 60 ug/disk by disk diffusion method; type: functional; in short: as §3
[40] = Cytotoxicity against human H116 cells at 60 ug/disk by disk diffusion method; type: functional; in short: as §3
L1210 [41] = assay: Cytotoxicity against mouse L1210 cells at 60 ug/disk by disk diffusion method; type: functional; in short: as §3
MC-38 [42] = assay: Cytotoxicity against mouse C38 cells at 60 ug/disk by disk diffusion method; type: functional; in short: as §3
[43] = Cytotoxicity against human CFU-GM cells at 30 ug/disk by disk diffusion method; type: cell-based; in short: as §2

SMILES	Activity (HCT-116 [1])	Activity (HCT-116 [2])	IC50 (MDA-MB-435) [µM]	IC50 (HCT-116 [3]) [µM]	Activity (HCT-116 [4])	Activity (L1210 [9]) [Zone units]	Activity [10] [Zone units]	Activity [11] [Zone units]	Activity (MC-38 [12]) [Zone units]	also measured
C=C1C[C@H](C)C[C@@H]2CC=C[C@@H](C/C=C\C(=O)O[C@H]3C[C@@H](O[C@H]3/C=C/[C@@H]3CC(C)=CC(=O)O3)[C@@H](O)[C@@H](O)C1)O2 [FIIJIANOLIDE D]	inactive	inactive	21.4	1.9	inactive					Activity [5]: 0 Zone units; Activity (L1210 [6]): 0 Zone units; Activity [7]: 0 Zone units; Activity (MC-38 [8]): 150 Zone units
C=C1C[C@H](C)C[C@@H]2CC=C[C@@H](C/C=C\C(=O)O[C@H]3C[C@@H](O[C@H]3/C=C/[C@@H]3CC(C)=CCO3)[C@@H](O)[C@@H](O)C1)O2 [FIJIANOLIDE A]			20.2	9.7		150	50	100	0	
C=C1C[C@H](C)C[C@@H]2CC=C[C@@H](C/C=C\C(=O)O[C@H]([C@@H](O)/C=C/[C@@H]3CC(C)=CCO3)C[C@@H]3O[C@H]3[C@@H](O)C1)O2 [FIJIANOLIDE B]			0.007	0.003						Activity [13]: 250 Zone units; Activity [14]: 700 Zone units; Activity (MC-38 [15]): 800 Zone units; Activity (HCT-116 [16]): 11%; Activity (HCT-116 [17]): Active; Activity (HCT-116 [18]): 90%; concentration at 2 h [19]: 1 µg/mL; Activity [20]: 550 Zone units; concentration at 24 h [21]: 200 µg/mL; Activity (HCT-116 [22]): Active; concentration at 1 min [23]: 160 µg/mL; Activity (CCRF-CEM [24]): >1000 Zone units; viability at 0.005 µg/mL (HCT-116 [25]): 0.01%; Activity (HCT-116 [26]): inactive; Activity (HCT-116 [27]): Active; Activity (HCT-116 [28]): 4.7 µg/mg; Activity (HCT-116 [29]): 90%; Activity (L1210 [30]): 500 Zone units; Activity (HCT-116 [31]): 80%; Activity (HCT-116 [32]): 2.8 µg/mg
C=C1C[C@H](C)C[C@@H]2CC=C[C@@H](C/C=C\C(=O)OC([C@@H](O)/C=C/[C@@H]3CC(C)=CC(=O)O3)C[C@@H]3O[C@H]3[C@@H](O)C1)O2 (stereo not given in full) [FIJIANOLIDE E]	Active	Active	1.3	0.7	Active					Activity [33]: 400 Zone units; Activity [34]: 500 Zone units; Activity (MC-38 [35]): 400 Zone units; Activity [36]: 500 Zone units; Activity (CCRF-CEM [37]): 550 Zone units; Activity (L1210 [38]): 350 Zone units
C=C1C[C@H](C)C[C@@H]2CC=C[C@@H](C/C=C\C(=O)O[C@H]3C[C@@H](O[C@H]3/C=C/[C@@H]3C[C@@]4(C)O[C@H]4[C@@H](O)O3)[C@@H](O)[C@@H](O)C1)O2 [FIJIANOLIDE F]	inactive	inactive	> 50	> 50	inactive					Activity [39]: 100 Zone units; Activity [40]: 50 Zone units; Activity (L1210 [41]): 150 Zone units; Activity (MC-38 [42]): 0 Zone units
C=C1C[C@H](C)C[C@@H]2CC=C[C@@H](C/C=C\C(=O)O[C@H]([C@@H](O)/C=C/[C@@H]3C[C@@]4(C)O[C@H]4[C@@H](O)O3)C[C@@H]3O[C@H]3[C@@H](O)C1)O2 [FIJIANOLIDE G]	Active	Active	9.2	14.1	Active	150	200	200	350	Activity [43]: 100 Zone units
C=C1C[C@H](C)C[C@@H]2CC=C[C@@H](C/C=C\C(=O)O[C@H]3C[C@@H](O[C@H]3/C=C/[C@@H]3CC(C)=CC(OC)O3)[C@@H](O)[C@@H](O)C1)O2 (stereo not given in full) [FIJIANOLIDE H]	inactive	inactive	> 50	> 50	inactive					Activity [33]: 0 Zone units; Activity [34]: 0 Zone units; Activity (MC-38 [35]): 150 Zone units; Activity (L1210 [38]): 0 Zone units
C=C1C[C@H](C)C[C@@H]2CC=C[C@@H](C/C=C\C(=O)O[C@H]3C[C@@H](O[C@H]3/C=C/[C@@H]3CC(C)=CC(O)O3)[C@@H](O)[C@@H](O)C1)O2 (stereo not given in full) [FIJIANOLIDE I]	inactive	inactive	> 50	> 50	inactive	0	0	0	50	

— ChEMBL document CHEMBL1148705, “Sponge-derived fijianolide polyketide class: further evaluation of their structural and cytotoxicity properties” (J Med Chem, 2007)
